This is an account of results in ChEMBL document CHEMBL1127529, “Antipsoriatic anthrones with modulated redox properties. 2. Novel derivatives of chrysarobin and isochrysarobin--antiproliferative activity and 5-lipoxygenase inhibition” (J Med Chem, 1994).

In series [1] the target is T1, Arachidonate 5-lipoxygenase (Bos taurus, UniProt Q9BEG3).
T1 sequence (Q9BEG3 whole entry): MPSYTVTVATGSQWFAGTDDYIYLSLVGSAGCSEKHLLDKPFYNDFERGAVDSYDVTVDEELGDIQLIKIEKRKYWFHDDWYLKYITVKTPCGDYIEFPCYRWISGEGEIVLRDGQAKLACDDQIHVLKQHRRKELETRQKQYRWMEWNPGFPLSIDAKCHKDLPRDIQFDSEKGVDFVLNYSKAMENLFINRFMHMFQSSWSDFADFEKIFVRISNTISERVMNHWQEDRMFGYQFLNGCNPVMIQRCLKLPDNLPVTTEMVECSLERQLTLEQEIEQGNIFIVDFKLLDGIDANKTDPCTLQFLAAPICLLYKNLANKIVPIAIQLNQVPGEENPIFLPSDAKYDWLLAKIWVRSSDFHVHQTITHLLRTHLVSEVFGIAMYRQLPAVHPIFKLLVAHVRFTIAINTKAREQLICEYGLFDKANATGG
Kind of series: Inhibition of 5-lipoxygenase in bovine polymorphonuclear leukocytes. It counts as cell-based. Summed up:
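Bovine PMNL (10^7 cells/mL) were stimulated with Ca-ionophore. Compound was preincubated for 15 min at 37 °C.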

The nature of series [2]: Partition coefficient (logP) (HPLC). It counts as physicochemical. As to conditions: octanol/water. Summed up:
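Reversed-phase HPLC with MeOH/water/HOAc (77-23-0.1) as eluant, adjusted to pH 5.5 with concentrated NH3.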

For a further series, the system named is HaCaT. Kind of series: Antiproliferative activity against HaCaT cells. It counts as functional, cell-based. Conditions: Homo sapiens. Summed up:
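HaCaT human keratinocytes were kept in DMEM with 10% FCS, penicillin and streptomycin at 37 °C under 8% CO2. After 48 h the cells were detached with trypsin/EDTA and counted by phase-contrast microscopy.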

A short description of series [3]: Deoxyribose degradation as a measure of hydroxy radical formation. It counts as functional. The essentials:
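2-Deoxy-D-ribose (2 mM) was incubated with FeCl3 (0.1 mM) and compound (75 μM) in KH2PO4-KOH buffer pH 7.4 (30 mM) for 2 h at 37 °C with shaking. TBA-reactive material was read at 532 nm. Result is µmol malondialdehyde per mmol deoxyribose.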

Series [4] in a line: Reducing activity against 2,2-diphenyl-1-picrylhydrazyl (DPPH) with equimolar compound. It counts as functional. The essentials:
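Test compound and DPPH, each 10⁻⁴ M in acetone/PBS (1-1 v/v), mixed 1 mL + 1 mL. DPPH reduction followed spectrophotometrically at 516 nm. Reciprocal DPPH concentration plotted against time gave straight lines, and second-order rate constants (M⁻¹ s⁻¹) were taken from the slopes. Values are means, N = 3-6. Highly reactive compounds gave approximate values only.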

For the next series, the system named is Liposome. Kind of series: Inhibition of 2,2'-azobis(2-aminopropane)hydrochloride (AAPH) induced lipid peroxidation in bovine brain phospholipid liposomes. Type of series: functional, subcellular, Bos taurus.

Regarding `O=C1c2c(O)cccc2Cc2ccc(Cc3ccc(C(F)(F)F)cc3)c(O)c21`, the concentration for half-maximal inhibition (IC50) (commonly the point on the concentration scale where inhibition reaches its midpoint) is over 30 µM in series [1] and over 5 µM in the series with HaCaT. Also, the lipophilicity (logP) (in general, a log measure of how a compound divides between an organic and an aqueous phase) in series [2] turned out to be 5.92. Further, in series [3], the DD (uM of MDA mM-1) is under 0.15. Further, the kDPPH in series [4] was determined as 3.7 M⁻¹ s⁻¹.
For `COc1ccc(Cc2cc(O)c3c(c2)Cc2cccc(O)c2C3=O)cc1`, the IC50 in series [1] was over 30 µM; with HaCaT, 0.3 µM; with Liposome it was 33 µM. Moreover, the logP in series [2] was determined as 5.3. Moreover, in series [3], the DD (uM of MDA mM-1) is under 0.15. For the same molecule, the kDPPH in series [4] turned out to be 11.2 M⁻¹ s⁻¹.
For `O=C1c2c(O)cccc2Cc2ccc(CCCc3ccccc3)c(O)c21`, the concentration for half-maximal inhibition (IC50) is 11 µM in series [1], over 5 µM in the series with HaCaT and 67 µM with Liposome. The molecule further returned a log partition coefficient (logP) in series [2] of 6.44. In series [3], the DD (uM of MDA mM-1) was determined as 0.56. Besides, in series [4], the kDPPH was found to be 11.1 M⁻¹ s⁻¹.
Consider `O=C1c2c(O)cccc2Cc2ccc(Cc3ccccc3)c(O)c21`, for which the IC50 is over 30 µM in series [1], over 5 µM in the series with HaCaT and 98 µM with Liposome. This molecule also gave a logP in series [2] of 5.61. This molecule returned a DD (uM of MDA mM-1) in series [3] of under 0.25. The molecule also yielded a kDPPH in series [4] of 11.2 M⁻¹ s⁻¹.
In the case of `O=C1c2c(O)cccc2Cc2ccc(CCCc3cc(O)c(O)c(O)c3)c(O)c21`, the IC50 was determined as 0.6 µM in series [1], 0.5 µM with HaCaT and 5 µM in the series with Liposome. Also, the logP in series [2] was determined as 3.96. This molecule registered a DD (uM of MDA mM-1) in series [3] of 2.97. The kDPPH in series [4] is over 100 M⁻¹ s⁻¹.
In turn, `O=C(O)c1ccc(Cc2ccc3c(c2O)C(=O)c2c(O)cccc2C3)cc1` had a logP in series [2] of 4.1. Half-maximal inhibition in the series on Liposome (IC50) was put at 62 µM. In series [3], this molecule came in with a DD (uM of MDA mM-1) of under 0.25. In series [4], this molecule showed a kDPPH of 9.9 M⁻¹ s⁻¹.
Turning to `COc1cc(CCCc2ccc3c(c2O)C(=O)c2c(O)cccc2C3)cc(OC)c1OC`, the figures for the IC50 (in series [1]; with HaCaT) were 6 µM and 2 µM, respectively. The molecule further displayed a logP in series [2] of 5.64. The DD (uM of MDA mM-1) in series [3] is under 0.15. For the same molecule, in series [4], the kDPPH is over 100 M⁻¹ s⁻¹.
On to `O=C1c2c(O)cccc2Cc2ccc(Cc3cc(O)ccc3O)c(O)c21`, for which the IC50 was 0.9 µM in series [1], 0.7 µM with HaCaT and 7 µM with Liposome. The logP in series [2] amounted to 3.33. Besides, the DD (uM of MDA mM-1) in series [3] amounted to 1.46. Besides, in series [4], the kDPPH is over 100 M⁻¹ s⁻¹.
For `O=C(c1ccccc1)c1cc(O)c2c(c1)Cc1cccc(O)c1C2=O`, the 50% inhibitory concentration (IC50) in series [1] was over 30 µM; with Liposome, 40 µM. Besides, the logP in series [2] stood at 4.83. Moreover, the DD (uM of MDA mM-1) in series [3] was 1.97. The kDPPH in series [4] was over 100 M⁻¹ s⁻¹.
As to `Cc1ccc(C(=O)c2cc(O)c3c(c2)Cc2cccc(O)c2C3=O)cc1`, the figures for the IC50 (in series [1]; with Liposome) were over 30 µM and 40 µM, respectively. This molecule came in with a logP in series [2] of 5.14. This molecule also yielded a DD (uM of MDA mM-1) in series [3] of 1.01. Besides, the kDPPH in series [4] was over 100 M⁻¹ s⁻¹.
In the case of `O=C1c2c(O)cccc2Cc2ccc(Cc3ccc(Cl)cc3)c(O)c21`, the concentration for half-maximal inhibition (IC50) in series [1] is over 30 µM; in the series with Liposome it was 150 µM. This molecule also registered a logP in series [2] of 5.98. For the same molecule, in series [3], the DD (uM of MDA mM-1) is under 0.15. In series [4], the kDPPH came to 19.3 M⁻¹ s⁻¹.
`CC(Cc1ccc(O)c(O)c1)C(C)Cc1ccc(O)c(O)c1` (centres undefined) [NORDIHYDROGUAIARETIC ACID]: the IC50 in the series on Liposome stood at 2 µM.
For the molecule `COc1ccc(CCCc2ccc3c(c2O)C(=O)c2c(O)cccc2C3)cc1`, the figures for the IC50 (in series [1]; in the series with HaCaT) were 30 µM and over 5 µM, respectively. Also, the logP in series [2] worked out at 6.46. This molecule came in with a DD (uM of MDA mM-1) in series [3] of under 0.15. For the same molecule, the kDPPH in series [4] came out at 14 M⁻¹ s⁻¹.
`COc1ccc(Cc2ccc3c(c2O)C(=O)c2c(O)cccc2C3)cc1OC` returned an IC50 in series [1] of over 30 µM. In series [2], this molecule came in with a logP of 5.79. Also, the DD (uM of MDA mM-1) in series [3] is under 0.15. Also, the kDPPH in series [4] was over 100 M⁻¹ s⁻¹.
With `COC(=O)c1ccc(Cc2ccc3c(c2O)C(=O)c2c(O)cccc2C3)cc1`, the half-maximal inhibitory concentration (IC50) in series [1] is over 30 µM. In addition, the logP in series [2] amounted to 5.34. Further, the DD (uM of MDA mM-1) in series [3] was under 0.25. The molecule further yielded a kDPPH in series [4] of 10.4 M⁻¹ s⁻¹.
As for `O=C1c2c(O)cccc2Cc2ccc(Cc3cccc(Oc4ccccc4)c3)c(O)c21`, the IC50 in series [1] was over 30 µM. The same molecule showed a logP in series [2] of 6.35. Also, in series [3], the DD (uM of MDA mM-1) was under 0.15. The kDPPH in series [4] worked out at 6.4 M⁻¹ s⁻¹.
In the case of `COc1ccc(C(=O)c2cc(O)c3c(c2)Cc2cccc(O)c2C3=O)cc1`, the IC50 is over 30 µM in series [1] and 1.7 µM with HaCaT. For the same molecule, the logP in series [2] is 4.83. In series [3], the DD (uM of MDA mM-1) came to 0.98. The molecule further gave a kDPPH in series [4] of over 100 M⁻¹ s⁻¹.
In turn, `COc1ccc(Cc2ccc3c(c2O)C(=O)c2c(O)cccc2C3)cc1` displayed an IC50 in series [1] of over 30 µM. Moreover, the log partition coefficient (logP) in series [2] is 5.62. The molecule further registered a DD (uM of MDA mM-1) in series [3] of under 0.25. This molecule showed a kDPPH in series [4] of 11.3 M⁻¹ s⁻¹.
`O=C1c2c(O)cccc2Cc2cc(Cc3ccccc3)cc(O)c21`: the IC50 in series [1] was over 30 µM; with Liposome, 64 µM. In series [2], this molecule displayed a lipophilicity (logP) of 5.29. This molecule had a DD (uM of MDA mM-1) in series [3] of under 0.25. Moreover, the kDPPH in series [4] worked out at 18.1 M⁻¹ s⁻¹.
On to `COc1ccc(OC)c(Cc2cc(O)c3c(c2)Cc2cccc(O)c2C3=O)c1`, for which the IC50 was over 30 µM in series [1] and 0.2 µM with HaCaT. In series [2], this molecule displayed a logP of 5.17. The same molecule registered a DD (uM of MDA mM-1) in series [3] of 0.51. For the same molecule, the kDPPH in series [4] was found to be 14.8 M⁻¹ s⁻¹.
On to `COc1ccccc1Cc1ccc2c(c1O)C(=O)c1c(O)cccc1C2`, for which, in series [1], the IC50 is over 30 µM. The molecule also showed a logP in series [2] of 5.62. For the same molecule, the DD (uM of MDA mM-1) in series [3] was under 0.25. The molecule further displayed a kDPPH in series [4] of 12 M⁻¹ s⁻¹.
For `O=C1c2c(O)cccc2Cc2cc(Cc3cc(O)ccc3O)cc(O)c21`, the log partition coefficient (logP) in series [2] was 3.2. The figures for the IC50 in the series on HaCaT and in the series on Liposome were 0.4 µM and 3 µM, respectively. The molecule further returned a DD (uM of MDA mM-1) in series [3] of 1.74. In series [4], this molecule had a kDPPH of over 100 M⁻¹ s⁻¹.
With `COc1ccc(OC)c(Cc2ccc3c(c2O)C(=O)c2c(O)cccc2C3)c1`, the values for the IC50 (in series [1]; with Liposome) were over 30 µM and over 200 µM, respectively. The molecule further came in with a log partition coefficient (logP) in series [2] of 5.72. The same molecule came in with a DD (uM of MDA mM-1) in series [3] of under 0.15. Further, the kDPPH in series [4] was over 100 M⁻¹ s⁻¹.
The corresponding values for `O=C1c2c(O)cccc2Cc2ccc(CCCCc3ccccc3)c(O)c21` are over 30 µM, 112 µM, 6.81, under 0.15 and 10.4 M⁻¹ s⁻¹.
For `O=C1c2c(O)cccc2Cc2ccc(CCc3ccccc3)c(O)c21` the same measures were over 30 µM, 110 µM, 6.23, under 0.15 and 16.1 M⁻¹ s⁻¹.
Turning to `COc1ccc(Cc2ccc3c(c2O)C(=O)c2c(O)cccc2C3)c(OC)c1`, the figures for the 50% inhibitory concentration (IC50) (in series [1]; in the series on HaCaT) were over 30 µM and over 5 µM, respectively. Further, the logP in series [2] is 5.04. Besides, the DD (uM of MDA mM-1) in series [3] is under 0.15. Besides, the kDPPH in series [4] is over 100 M⁻¹ s⁻¹.
With `COC(=O)c1ccccc1Cc1ccc2c(c1O)C(=O)c1c(O)cccc1C2`, the IC50 in series [1] was over 30 µM. The logP in series [2] amounted to 5.24. The same molecule yielded a DD (uM of MDA mM-1) in series [3] of under 0.15. In series [4], this molecule returned a kDPPH of 11.4 M⁻¹ s⁻¹.
On to `O=C1c2c(O)cccc2Cc2ccc(Cc3ccc(O)c(O)c3)c(O)c21`, for which the 50% inhibitory concentration (IC50) in series [1] came to 4 µM; in the series with HaCaT, 0.4 µM. In series [2], this molecule displayed a logP of 4.01. The DD (uM of MDA mM-1) in series [3] came out at 1.82. The kDPPH in series [4] is over 100 M⁻¹ s⁻¹.
